ChEMBL document CHEMBL4402565, “α-Ketoamides as Broad-Spectrum Inhibitors of Coronavirus and Enterovirus Replication: Structure-Based Design, Synthesis, and Activity Assessment” (J Med Chem, 2020)
pEC50, pIC50: −log10 of the molar value.

Tests used:
[1] = Inhibition of Enterovirus A71 protease 3C using DabcylKEALFQ-GPPQF-E(Edans)-NH2 as substrate incubated for 10 mins by fluorospectrometry
How it was run: (§1)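 FRET cleavage assay in 20 mM Tris-HCl, 100 mM NaCl, 1 mM EDTA, 1 mM DTT, pH 7.3. Final enzyme 2 μM for CVB3 3Cpro or 3 μM for EV-A71 3Cpro, preincubated with inhibitor (0–100 μM) for 10 min at 37 °C. Reaction started with 20 μM final Dabcyl-KEALFQ↓GPPQF-E(Edans)-NH₂. Edans dequenching read at ex 360/em 460 nm. Triplicate, mean ± SD.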

[2] = Inhibition of […] protease 3C using DabcylKEALFQ-GPPQF-E(Edans)-NH2 as substrate incubated for 10 mins by fluorospectrometry; design: species or system Coxsackievirus; how it was run: as §1
[3] = Inhibition of SARS coronavirus M protease using Dabcyl-KTSAVLQ-SGFRKM-E(Edans)-NH2 as substrate incubated for 10 mins by fluorospectrometry; design: species or system Severe acute respiratory syndrome-related coronavirus
How it was run: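 FRET cleavage assay with 0.5 µM recombinant SARS-CoV Mpro (authentic termini) in 20 mM Tris-HCl, 100 mM NaCl, 1 mM EDTA, 1 mM DTT, pH 7.3. Enzyme was preincubated with inhibitor (0–100 µM) for 10 min at 37 °C, then 20 µM final substrate was added. Fluorescence was read at ex 360/em 460 nm. Triplicate, mean ± SD; IC50 from curve fitting.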

[4] = Inhibition of human coronavirus NL63 M protease using Dabcyl-KTSAVLQ-SGFRKM-E(Edans)-NH2 as substrate incubated for 10 mins by fluorospectrometry
How it was run: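 0.5 μM final HCoV-NL63 Mpro preincubated 10 min at 37 °C with inhibitor (0–100 μM) in pH 7.3 Tris buffer (100 mM NaCl, 1 mM EDTA, 1 mM DTT). Cleavage of 20 μM Dabcyl-KTSAVLQ↓SGFRKM-E(Edans)-NH₂ followed by fluorescence at 460 nm with 360 nm excitation. IC50 from triplicate measurements, mean ± SD.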

Enterovirus A71 [5] = test: Antiviral activity against Enterovirus A71 infected in HuH7 cells expressing T7 RNA polymerase assessed as reduction in viral RNA replication incubated for 24 hrs by luciferase reporter gene assay; type: functional, organism-based; conditions: Enterovirus A, Huh-7, 24 h
How it was run: (§2)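 Huh-T7 cells (DMEM, 2 mM glutamine, penicillin/streptomycin, 10% FCS growth or 2% maintenance, G-418 400 μg·mL⁻¹) transfected with enteroviral replicon. Compound added in growth medium at 40 μM for screening or 0, 1.25, 2.5, 5, 10, 20, 40 μM for EC50. After 24 h, cells lysed and luciferase activity read. Triplicate or quadruplicate, mean ± SD.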

[6] = Antiviral activity against […] infected in HuH7 cells expressing T7 RNA polymerase assessed as reduction in viral RNA replication incubated for 24 hrs by luciferase reporter gene assay; type: functional, organism-based; conditions: B3, Huh-7, 24 h; how it was run: as §2
SARS-CoV [7] = test: Antiviral activity against SARS coronavirus infected in HuH7 cells expressing T7 RNA polymerase assessed as reduction in viral RNA replication incubated for 24 hrs by luciferase reporter gene assay; type: functional, organism-based; conditions: Severe acute respiratory syndrome-related coronavirus, Huh-7, 24 h
How it was run: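 SARS-CoV replicon (DNA-launched, Renilla luciferase reporter) was transfected into Huh-T7 cells at 80–90% confluency. Compound at 0, 1.25, 2.5, 5, 10, 20 or 40 µM in growth medium was added after transfection. At 24 h, cells were lysed and luciferase activity measured. Runs were in triplicate or quadruplicate, reported as mean ± SD.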

[8] = Antiviral activity against […] infected in HuH7 cells expressing T7 RNA polymerase assessed as reduction in virus-induced cytopathic effect incubated for 2 days by non-radioactive cell proliferation assay; type: functional, organism-based; conditions: B3, Huh-7, 48 h
Human coronavirus 229E = test: Antiviral activity against Human coronavirus 229E infected in HuH7 cells expressing T7 RNA polymerase assessed as reduction in virus-induced cytopathic effect incubated for 48 hrs by Alamar blue based assay; type: functional, organism-based; conditions: Huh-7, 48 h
[9] = tested on: Middle East respiratory syndrome-related coronavirus; test: Antiviral activity against Middle East respiratory syndrome coronavirus infected in HuH7 cells expressing T7 RNA polymerase assessed as reduction in virus-induced cytopathic effect incubated for 2 days by non-radioactive cell proliferation assay; type: functional, organism-based; conditions: Huh-7, 48 h
[10] = tested on: Middle East respiratory syndrome-related coronavirus; test: Antiviral activity against Middle East respiratory syndrome coronavirus infected in Vero cells assessed as reduction in virus-induced cytopathic effect incubated for 3 days by non-radioactive cell proliferation assay; type: functional, organism-based; conditions: 72 h
SARS-CoV [11] = test: Antiviral activity against SARS coronavirus infected in Vero E6 cells assessed as reduction in virus-induced cytopathic effect incubated for 2 days by non-radioactive cell proliferation assay; type: functional, organism-based; conditions: Severe acute respiratory syndrome-related coronavirus, Vero C1008, 48 h
Enterovirus A71 [12] = test: Antiviral activity against Enterovirus A71 infected in RD cells assessed as reduction in virus-induced cytopathic effect incubated for 3 days by MTS assay; type: functional, organism-based; conditions: Enterovirus A, 72 h
How it was run: (§3)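 CPE reduction assay. RD (EV-A71) or HeLa Rh (EV-D68, HRV) cells seeded 24 h earlier in medium with 2% FCS; HRV2/HRV14 medium contained 30 mM MgCl₂. Serial compound dilutions added with virus. At 3 days post infection, 5% MTS added for 1 h at 37 °C and OD498 read. EC50 taken as 50% protection versus controls by logarithmic interpolation; morphology also checked microscopically.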

enterovirus D68 = test: Antiviral activity against Enterovirus D68 infected in HeLa Rh cells assessed as reduction in virus-induced cytopathic effect incubated for 3 days by MTS assay; type: functional, organism-based; conditions: Enterovirus D, 72 h; how it was run: as §3
rhinovirus A2 = test: Antiviral activity against Human rhinovirus 2 infected in HeLa Rh cells assessed as reduction in virus-induced cytopathic effect incubated for 3 days by MTS assay; type: functional, organism-based; conditions: Rhinovirus A, 72 h; how it was run: as §3
rhinovirus B14 = test: Antiviral activity against Human rhinovirus 14 infected in HeLa Rh cells assessed as reduction in virus-induced cytopathic effect incubated for 3 days by MTS assay; type: functional, organism-based; conditions: Rhinovirus B, 72 h; how it was run: as §3
[13] = Cytotoxicity against human HuH7 cells expressing T7 RNA polymerase assessed as reduction in cell viability incubated for 2 days by non-radioactive cell proliferation assay; type: cell-based, Huh-7
[14] = Cytotoxicity against human RD cells assessed as reduction in cell viability incubated for 3 days by MTS assay; type: cell-based
[15] = Cytotoxicity against human HeLa Rh cells assessed as reduction in cell viability incubated for 3 days by MTS assay; type: cell-based
[16] = Therapeutic index, ratio of CC50 for human HeLa Rh cells to EC50 for Enterovirus D68 infected in human HeLa Rh cells; type: toxicity, cell-based; conditions: read-out: Ratio CC50/EC50
[17] = Therapeutic index, ratio of CC50 for human HeLa Rh cells to EC50 for Human rhinovirus 2 infected in human HeLa Rh cells; type: toxicity, cell-based; conditions: read-out: Ratio CC50/EC50
[18] = Therapeutic index, ratio of CC50 for human HeLa Rh cells to EC50 for Human rhinovirus 14 infected in human HeLa Rh cells; type: toxicity, cell-based; conditions: read-out: Ratio CC50/EC50

Row | Compound | pIC50 [1] | pIC50 [2] | pIC50 [3] | pIC50 [4] | pEC50 (Enterovirus A71 [5]) | pEC50 [6] | pEC50 (SARS-CoV [7]) | pEC50 [8] | pEC50 (Human coronavirus 229E) | pEC50 [9] | pEC50 [10] | pEC50 (SARS-CoV [11]) | pEC50 (Enterovirus A71 [12]) | pEC50 (rhinovirus A2) | pEC50 (rhinovirus B14) | CC50 at 48 h [13] [µM] | CC50 at 72 h [14] [µM] | CC50 at 72 h [15] [µM] | further results
1 | O=C(/C=C/c1ccccc1)N[C@H](C(=O)N[C@@H](C[C@@H]1CCNC1=O)C(=O)C(=O)NCc1ccccc1)C1CC1 | < 4.52 | 4.81 | 5.20 | 4.94 | – | – | – | – | – | – | – | – | – | – | – | – | – | – | –
2 | CC(C)(C)OC(=O)N[C@@H](C[C@@H]1CCNC1=O)C(=O)C(=O)NCc1ccccc1 | < 4.30 | < 4.30 | – | < 4.30 | < 5.00 | < 5.00 | < 4.40 | – | – | – | – | – | – | – | – | – | – | – | –
3 | O=C(/C=C/c1ccccc1)N[C@@H](Cc1ccc(F)cc1)C(=O)N[C@@H](C[C@@H]1CCNC1=O)C(=O)C(=O)NCc1ccccc1 | 5.63 | 5.06 | – | < 4.30 | < 4.70 | – | – | – | – | – | – | – | – | – | – | – | – | – | –
4 | O=C(/C=C/c1ccccc1)N[C@@H](CC1CCCCC1)C(=O)N[C@@H](C[C@@H]1CCNC1=O)C(=O)C(=O)NCc1ccccc1 | 5.77 | 6.02 | 6.15 | 4.91 | 5.16 | 5.63 | 5.85 | 5.56 | 5.74 | 9.40 | 5.30 | 5.68 | 5.43 | 6.19 | 6.15 | 43 | 17.3 | 10.9 | pEC50 (enterovirus D68): 6.32; selectivity ratio [16]: > 15; selectivity ratio [17]: > 15; selectivity ratio [18]: > 15
5 | O=C(/C=C/c1ccccc1)N[C@@H](CC1CC1)C(=O)N[C@@H](C[C@@H]1CCNC1=O)C(=O)C(=O)NCc1ccccc1 | 4.73 | 5.37 | 6.62 | 5.86 | < 4.70 | 4.74 | 5.72 | 4.98 | 5.89 | 7.10 | 4.96 | 4.74 | 4.34 | 5.42 | 5.26 | > 189 | 106 | 103 | –
6 | CCCC[C@H](NC(=O)/C=C/c1ccccc1)C(=O)N[C@@H](C[C@@H]1CCNC1=O)C(=O)C(=O)NCc1ccccc1 | 5.49 | 5.28 | 5.07 | < 4.30 | < 4.70 | – | – | – | – | – | – | – | – | – | – | – | – | – | –
7 | CC(C)C[C@H](NC(=O)/C=C/c1ccccc1)C(=O)N[C@@H](C[C@@H]1CCNC1=O)C(=O)C(=O)NCc1ccccc1 | 4.86 | 5.42 | 6.48 | 5.97 | < 5.00 | < 5.00 | 5.14 | 4.62 | 6.22 | 8.34 | 5.04 | 4.85 | 4.14 | 5.05 | 4.87 | > 188 | 115 | 103 | pEC50 (enterovirus D68): 5.35
8 | O=C(/C=C/c1ccccc1)N[C@@H](CC1CCCC1)C(=O)N[C@@H](C[C@@H]1CCNC1=O)C(=O)C(=O)NCc1ccccc1 | 5.33 | 5.71 | 5.90 | 5.27 | 5.05 | 5.29 | 5.44 | 5.09 | 5.60 | 8.15 | 4.95 | 5.31 | 5.38 | 6.29 | 6.38 | 47.5 | 30.8 | 33.2 | –
9 | C#CC[C@H](NC(=O)/C=C/c1ccccc1)C(=O)N[C@@H](C[C@@H]1CCNC1=O)C(=O)C(=O)NCc1ccccc1 | 5.07 | 5.05 | 4.97 | 4.76 | – | – | < 4.70 | – | – | – | – | – | – | – | – | – | – | – | –
10 | O=C(/C=C/c1ccccc1)N[C@@H](CC1CCC1)C(=O)N[C@@H](C[C@@H]1CCNC1=O)C(=O)C(=O)NCc1ccccc1 | 4.97 | 5.32 | 5.84 | 5.46 | 4.70 | 5.37 | 5.17 | 4.98 | – | 7.70 | 5.01 | 5.15 | 4.39 | 5.43 | 5.38 | 124 | 100 | 65 | selectivity ratio [16]: > 15; selectivity ratio [17]: > 15; selectivity ratio [18]: > 15
